Where only a bound is given, the exact number is not on record here.

For data set [1], the system named is Rattus norvegicus. Description: Hypolipidemic activity was assessed by measuring liver weight in Sprague-Dawley male rats at 50 mg/kg. Type of data set: functional. To be noted: dose 20 mg/kg; in the assay text read “F 344 rats at 20 mg/kg” for “Sprague-Dawley male rats at 50 mg/kg”.
In data set [2] the test system is Rattus norvegicus. Briefly: Hypolipidemic activity was assessed by measuring liver weight in Sprague-Dawley male rats at 200 mg/kg. The format is functional. A digest of the protocol: (§1)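 Sprague-Dawley rats were fed the hyperlipidemic Nath's diet for 15 days and dosed orally at 50 or 200 mg/kg, or at 6.25, 12.5 and 25 mg/kg on a diet with 0.5% cholesterol and cholic acid. After an 18-h fast they were killed on day 16, 24 h after the last dose. Serum total cholesterol and triglycerides were assayed, and liver weight was expressed per 100 g bodyweight. Groups were compared with Nath's-diet controls by Student's t test.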

Data set [3] relates to Rattus norvegicus. Briefly: Hypolipidemic activity was assessed by measuring triglycerides in Sprague-Dawley male rats at 50 mg/kg. Type of data set: functional. The procedure, abridged: (§2)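 Male Sprague-Dawley rats (185-g mean bodyweight) on a normal diet were dosed orally for 4 consecutive days at 50 mg/kg or 200 mg/kg. They were fasted 18 h, and blood was drawn from the abdominal aorta 24 h after the last dose. Serum total cholesterol, triglycerides (mg/100 mL) and lipoprotein α-cholesterol (% of total cholesterol) were measured. Groups of 10–40 rats were compared with controls by Student's t test.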

Data set [4] relates to Rattus norvegicus. Briefly: Hypolipidemic activity was assessed by measuring alpha-cholesterol in Sprague-Dawley male rats at 50 mg/kg. The format is functional. To be noted: dose 50 mg/kg. A digest of the protocol:
as §2

Data set [5] concerns Rattus norvegicus. Briefly: Hypolipidemic activity was assessed in Variation of the carnitine acetyl transferase was expressed as units per mg of protein in F 344 rats at 20 mg/kg.
For data set [6], the system named is Rattus norvegicus. Description: Hypolipidemic activity was assessed by measuring body weight in F 344 rats at 20 mg/kg.
Data set [7] relates to Rattus norvegicus. Briefly: Hypolipidemic activity was assessed in Variation of the liver enzyme catalase was expressed as units per mg of protein. in F 344 rats at 20 mg/kg.
Data set [8] has as its system Rattus norvegicus. Briefly: Hyperlipidemic activity was assessed by measuring triglycerides in Sprague-Dawley male rats at 200 mg/kg. The format is functional. The procedure, abridged: as §1
The subject of data set [9] is Rattus norvegicus. Briefly: Hyperlipidemic activity was assessed by measuring cholesterol in Sprague-Dawley male rats at 200 mg/kg.
For data set [10], the system named is Rattus norvegicus. Briefly: Hypolipidemic activity was assessed by measuring cholesterol in Sprague-Dawley male rats at 50 mg/kg. The format is functional. The procedure, abridged:
as §2

In data set [11] the test system is Rattus norvegicus. Description: Hypolipidemic activity was assessed in Variation of the enoyl-CoA oxide (umol/min mg) in F 344 rats at 20 mg/kg.
Data set [12] in a line: Evaluated for the dose that causes 50 % lethality in Sprague-Dawley male rats. Type of data set: ADME, organism-based. Particulars: rat, in vivo.
The subject of data set [13] is Rattus norvegicus. Briefly: Hypolipidemic activity was assessed in Variation of palmitoyl-CoA oxide (umol/min mg) in F 344 rats at 20 mg/kg.
Data set [14] concerns Rattus norvegicus. Briefly: Hyperlipidemic activity was assessed by measuring triglycerides in Sprague-Dawley male rats at 50 mg/kg. The format is functional. The procedure, abridged:
as §1

In data set [15] the test system is Rattus norvegicus. Briefly: Hypolipidemic activity was assessed in variation of palmitoyl-CoA oxide (umol/min mg) in F 344 rats at 20 mg/kg.
For data set [16], the system named is Rattus norvegicus. Description: Hypolipidemic activity was assessed inVariation of the enoyl-CoA oxide (umol/min mg) in F 344 rats at 20 mg/kg.
Data set [17] has as its system Rattus norvegicus. Description: Hyperlipidemic activity was assessed by measuring liver weight in Sprague-Dawley male rats at 50 mg/kg. The format is functional. The procedure, abridged: as §1
For data set [18], the system named is Rattus norvegicus. Description: Hypolipidemic activity was assessed in variation of the liver enzyme catalase was expressed as units per mg of protein in F 344 rats at 20 mg/kg.
Data set [19] relates to Rattus norvegicus. Briefly: Hyperlipidemic activity was assessed by measuring cholesterol in Sprague-Dawley male rats at 50 mg/kg. The format is functional. A digest of the protocol: as §1

For `Cc1cccc(Nc2cc(Cl)nc(N(C)C)n2)c1C` [LODINIXIL], the Liver weight in data set [1] was 3.9 g (100g of body weight)-1; in data set [2], 5.97 g 100g-1. Also, the Triglycerides is 96.5 mg/100 mL in data set [3] and under 182 mg 100ml-1 in [8]. In addition, the Alpha-cholesterol in data set [4] was 69.6%. The Carnitine acetyl transferase in data set [5] came out at 7 U/mg protein. In [6], this compound had a Body weight of 268 g. Also, the Catalase in data set [7] is 38 U/mg protein. The Cholesterol in data set [9] is on record as 771 mg 100ml-1; in data set [10], 57.8 mg 100ml-1. The same compound came in with an Enoyl-CoA hydratase in [11] of 3.8 µM/min/mg. The LD50 – broadly, the dose expected to kill half of the subjects tested – in [12] was under 2500 mg/kg. In data set [13], the Palmitoyl-CoA oxid was 0.015 µM/min/mg.
For the compound `Cc1cccc(Nc2cc(Cl)nc(OCC(=O)O)n2)c1C`, the Triglycerides in [14] is under 215.6 mg 100ml-1; in data set [3], under 67.3 mg/100 mL. Further, the Liver weight in data set [1] was 4.5 g (100g of body weight)-1; in data set [17], 6.29 g 100g-1. The compound also yielded an Alpha-cholesterol in data set [4] of under 83.8%. Besides, the Palmitoyl-CoA oxid in data set [15] amounted to 0.088 µM/min/mg. In addition, in data set [5], the Carnitine acetyl transferase came to 10 U/mg protein. This compound came in with an Enoyl-CoA hydratase in [16] of 2.5 µM/min/mg. The compound further had a Body weight in data set [6] of 245 g. Moreover, the Cholesterol in data set [10] is recorded as under 57.3 mg 100ml-1; in data set [19] it was under 548.8 mg 100ml-1. In data set [18], this compound gave a Catalase of 77 U/mg protein. In data set [12], this compound yielded a 50% lethal dose (LD50) of 1080 mg/kg.

The values are drawn from ChEMBL document CHEMBL1122536, “Novel pyrimidine and 1,3,5-triazine hypolipidemic agents” (J Med Chem, 1984).
